Six molecules from PubChem BioAssay AID602434 (Sanford-Burnham Center for Chemical Genomics, 2012) can be followed below.

This test concerns the target CHO-CHOP luciferase reporter, UPR activation, luminescence. The test can be described thus: PERK-eIF2a-CHOP reporter activation – CHO-CHOP cells, luciferase luminescence, set 3, SAR follow-up (AID 602434). The essentials: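 Test system: CHO-CHOP luciferase reporter cells. Times: cells plated 16-18 h before dosing, 6 h compound exposure at 37 °C. Signal: luminescence with Steady-Glo luciferase reagent.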

As for `CC1CCN(S(=O)(=O)c2ccc(NC(=O)c3ccc([N+](=O)[O-])o3)cc2)CC1`, the 50% effective concentration (EC50) was 761 nM.
To `O=C(Nc1ccc(S(=O)(=O)N2CCC(Cl)CC2)cc1)c1ccc([N+](=O)[O-])o1` belongs 785 nM; to `O=C(Nc1ccc(S(=O)(=O)N2CCCCC2)cc1)c1ccc([N+](=O)[O-])o1`, 741 nM.
Consider `CC(C)(C)C1CCN(S(=O)(=O)c2ccc(NC(=O)c3ccc([N+](=O)[O-])o3)cc2)CC1`, for which the concentration giving a half-maximal response (EC50) is 652 nM.
To `CC1(C)CCN(S(=O)(=O)c2ccc(NC(=O)c3ccc([N+](=O)[O-])o3)cc2)CC1` belongs 765 nM; to `O=C(Nc1ccc(S(=O)(=O)N2CCC(F)CC2)cc1)c1ccc([N+](=O)[O-])o1`, 435 nM.
